Reference: paper PMC6626684 (Biochemical and biophysical research communications, 2019)

How the values were obtained:
WT mTRPV1 = WT mTRPV1 (Mus musculus, UniProt Q704Y3); assay: Live-cell calcium fluorescence imaging; type: cell-based
TRPV1 T551V = TRPV1 T551V (Mus musculus, UniProt Q704Y3, T551V); assay: Single-channel inside-out patch-clamp recording, T551V mutant; type: cell-based; settings: for open probability / Hill slope factor: T551V; for Hill slope factor: electrophysiology
TRPV1 T671S [1] = target: T1, TRPV1 T671S (Mus musculus, UniProt Q704Y3, T671S); assay: Single-channel inside-out patch-clamp recording, T671S mutant; type: cell-based; settings: most piperine concentrations tested
Summary of the method: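 HEK293 cells transiently transfected (Lipofectamine 2000) with eYFP-fused mouse TRPV1 mutant, used 1–2 days later. Inside-out patches held at 0 mV for 50 ms, stepped to +80 mV for 1 s. Symmetrical 130 mM NaCl, 0.2 mM EDTA, 3 mM HEPES pH 7.2, no Ca2+, 25°C. Filtered at 2.25 kHz, sampled at 10 kHz. Po from Gaussian fits to all-point histograms; patches with >2 channels discarded. Repeated-measures two-way ANOVA.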

[2] = psychophysical tests; cited from earlier work
mTRPV1 T551V = mTRPV1 T551V (Mus musculus, UniProt Q704Y3, T551V); assay: Live-cell calcium fluorescence imaging; type: cell-based; settings: for Hill slope factor: calcium imaging, T551V
TRPV1 T671V = TRPV1 T671V (Mus musculus, UniProt Q704Y3, T671V); assay: Single-channel inside-out patch-clamp recording, T671V mutant; type: cell-based
mTRPV1 E571A = mTRPV1 E571A (Mus musculus, UniProt Q704Y3, E571A); assay: Live-cell calcium fluorescence imaging; type: cell-based
[3] = system: non-transfected HEK293 cells; assay: Calcium imaging control in non-transfected cells; type: cell-based
WT TRPV1 [4] = target: T2, WT TRPV1 (Mus musculus, UniProt Q704Y3); assay: Single-channel inside-out patch-clamp recording, WT channel; type: cell-based; settings: for Hill slope factor: electrophysiology
TRPV1 E571A = TRPV1 E571A (Mus musculus, UniProt Q704Y3, E571A); assay: Single-channel inside-out patch-clamp recording, E571A mutant; type: cell-based; settings: for Hill slope factor: electrophysiology, E571A
TRPV1 T671S [5] = target: T1, TRPV1 T671S; settings: capsaicin stimulation; cited from earlier work
WT TRPV1 [6] = target: T2, WT TRPV1; settings: mTRPV1; cited from earlier work

TRPV1 T551V, sequence (Q704Y3 whole entry T551V): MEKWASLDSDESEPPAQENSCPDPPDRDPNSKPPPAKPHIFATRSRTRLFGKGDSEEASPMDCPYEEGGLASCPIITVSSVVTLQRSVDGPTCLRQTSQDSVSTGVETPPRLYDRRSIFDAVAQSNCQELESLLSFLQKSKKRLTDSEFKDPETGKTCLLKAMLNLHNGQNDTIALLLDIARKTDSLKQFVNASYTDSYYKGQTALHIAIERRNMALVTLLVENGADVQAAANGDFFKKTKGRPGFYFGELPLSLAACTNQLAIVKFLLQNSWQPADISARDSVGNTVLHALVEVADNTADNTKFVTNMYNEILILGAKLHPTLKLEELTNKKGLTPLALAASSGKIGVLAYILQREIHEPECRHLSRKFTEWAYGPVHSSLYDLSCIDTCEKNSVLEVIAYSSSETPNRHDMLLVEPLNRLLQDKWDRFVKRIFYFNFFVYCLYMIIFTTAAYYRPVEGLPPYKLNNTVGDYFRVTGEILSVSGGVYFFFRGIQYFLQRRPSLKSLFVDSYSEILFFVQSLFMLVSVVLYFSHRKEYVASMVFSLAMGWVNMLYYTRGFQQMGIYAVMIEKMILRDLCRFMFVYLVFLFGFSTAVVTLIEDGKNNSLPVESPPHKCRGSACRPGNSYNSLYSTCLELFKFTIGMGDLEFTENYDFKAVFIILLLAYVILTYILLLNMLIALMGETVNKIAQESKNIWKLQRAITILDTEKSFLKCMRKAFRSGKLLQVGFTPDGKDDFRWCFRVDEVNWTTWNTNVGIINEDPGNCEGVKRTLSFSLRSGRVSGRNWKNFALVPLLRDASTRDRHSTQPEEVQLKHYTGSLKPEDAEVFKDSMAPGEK
mTRPV1 T551V, sequence (Q704Y3 whole entry T551V): as above
TRPV1 E571A, sequence (Q704Y3 whole entry E571A): as the sequence (Q704Y3 whole entry T551V) above, with V551T, E571A counted along it
mTRPV1 E571A, sequence (Q704Y3 whole entry E571A): as the sequence (Q704Y3 whole entry T551V) above, with V551T, E571A counted along it
T2 sequence (Q704Y3 whole entry): as the sequence (Q704Y3 whole entry T551V) above, with V551T counted along it
WT mTRPV1, sequence (Q704Y3 whole entry): as the sequence (Q704Y3 whole entry T551V) above, with V551T counted along it
T1 sequence (Q704Y3 whole entry T671S, the tested form may be a part): as the sequence (Q704Y3 whole entry T551V) above, with V551T, T671S counted along it
TRPV1 T671V, sequence (Q704Y3 whole entry T671V): as the sequence (Q704Y3 whole entry T551V) above, with V551T, T671V counted along it

Structure (SMILES)	EC50 (TRPV1 T551V) [µM]	Hill slope factor (TRPV1 T551V)	EC50 (WT mTRPV1) [µM]	Hill slope factor (WT mTRPV1; calcium imaging, WT)	relative pungency-taste threshold [2] [µM]	EC50 (mTRPV1 T551V) [µM]	Hill slope factor (mTRPV1 T551V)	EC50 (mTRPV1 E571A) [µM]	Hill slope factor (mTRPV1 E571A; calcium imaging, E571A)	Hill slope factor (WT TRPV1 [4]; WT)	EC50 (TRPV1 E571A) [µM]	Hill slope factor (TRPV1 E571A)	other results
Oc1cc2c(cc1O)CN(C(=S)NCCc1ccc(Cl)cc1)CCC2 [CZP, capsazepine]													inhibition of fluorescence intensity increase induced by 10 μM piperine (WT mTRPV1; 10 μM CZP with 10 μM piperine, calcium imaging): almost completely inhibited
O=C(/C=C/C=C/c1ccc2c(c1)OCO2)N1CCCCC1 [piperine, Piperine]	93.5 ± 15.1	0.9	3.3 ± 0.7	2.2	10.5	5.1 ± 0.7	1.3	3.5 ± 0.5	2.2	2.2	277 ± 36.5	0.7	open probability (TRPV1 T551V; 10 μM piperine): 12.3 ± 2.2%; open probability (TRPV1 T551V; 30 μM piperine): 25.8 ± 5.1%; open probability compared with wildtype channels (TRPV1 T671S [1]): significantly lower; fluorescence intensity of the cells at 30 μM (WT mTRPV1; 30 μM piperine, WT, consistent with channel desensitization): decreased; efficacy (WT mTRPV1; calcium imaging, WT, normalized to 10 μM capsaicin response): 82.7 ± 5.7%; perceived pungency level, times lower than capsaicin [2]: 10-to-100 times; fluorescence signal at 30 μM (mTRPV1 T551V; 30 μM piperine, T551V expressing cells): decreased substantially; channel activity (TRPV1 T671V; 30 μM piperine): no channel activity; fluorescence signal at 30 μM (mTRPV1 E571A; 30 μM piperine, E571A expressing cells): decreased substantially; efficacy (mTRPV1 E571A; calcium imaging, E571A, normalized to 10 μM capsaicin response): 77.1 ± 7.3%; non-specific effects in untransfected cells [3]: no detectable non-specific effects; EC50 (WT TRPV1 [4]): 252 ± 38.1 µM; open probability (Po) (WT TRPV1 [4]; 30 μM piperine, WT): 10%; maximal Po predicted by extrapolation (WT TRPV1 [4]; WT, extrapolation of Hill fit): about 36%; Emax (TRPV1 E571A; read-out: maximum activation open probability (estimated)): 22%
COc1cc(CNC(=O)CCCC/C=C/C(C)C)ccc1O [capsaicin]	1.4 ± 0.03	3.3	0.1 ± 0.002	1.9	0.6	1 ± 0.02	3.3	1 ± 0.04	3.0	1.9	1.3 ± 0.03	3.0	channel activity of T671S when stimulated (TRPV1 T671S [5]): wildtype-like activities; maximum open probability (WT TRPV1 [6]): above 90%; currents from the same patches (TRPV1 T671V; capsaicin (10 μM)): robust currents
